From paper PMC7482441 (Pharmacological Research, 2020)

Legend:
[1] = Population PK / non-compartmental analysis of plasma Rimeporide in DMD boys; type: in vivo, human; conditions: for half-life: male, human, plasma, po
In short: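 Sparse plasma sampling: Day 1 pre-dose, 0.5–1, 1–2, 2.5–3.5 and ~6 h post-dose; Day 28 at 0.5–1 and ~6 h. Drug was quantified by a validated LC–MS/MS method. A 3-compartment population model with absorption and first-order elimination was fitted in NONMEM, pooled with healthy-volunteer and heart-failure data.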

animal models = conditions: cited from earlier work
FAS = test: Circulating biomarker, baseline vs 4-week treatment; type: in vivo, human; conditions: 20 DMD patients, OLink, p-value 0.0007, FDR 0.24
skeletal muscle = test: NMRI of skeletal muscle; type: in vivo, human; conditions: dose escalation, 4-week treatment
In short: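 NMRI of both lower limbs was acquired locally at baseline and week 4 of oral treatment (50–300 mg TID, 4 ascending-dose cohorts). Indices were water T2 and fat fraction in skeletal muscle. Descriptive statistics were produced per cohort.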

[2] = system: sodium-proton exchanger isoform 1 (NHE-1); conditions: cited from earlier work
[3] = system: TR (Transferrin receptor); test: Circulating biomarker, baseline vs 4-week treatment; type: in vivo, human; conditions: 20 DMD patients, OLink, p-value 3.0e-6, FDR 0.0004
KLK6 = test: as above; type: in vivo, human; conditions: 20 DMD patients, OLink, p-value 0.0004, FDR 0.20
[4] = system: Golden Retriever muscular dystrophy (GRMD) dogs; conditions: treatment in a preventing setting; cited from earlier work
mdx mice = conditions: short and long term studies in mdx mice; cited from earlier work
SCGB3A2 = test: Circulating biomarker, baseline vs 4-week treatment; type: in vivo, human; conditions: 20 DMD patients, OLink, p-value 1.3e-5, FDR 0.001
CCL15 = test: as above; type: in vivo, human; conditions: 20 DMD patients, OLink, p-value 0.0003, FDR 0.17
MB (Myoglobin) = test: as above; type: in vivo, human; conditions: 20 DMD patients, OLink, p-value 0.0036, FDR 0.79
TNFα = test: as above; type: in vivo, human; conditions: 20 DMD patients, Luminex, p-value 0.0009, FDR 0.24
[5] = system: CK T (Creatine Kinase total); test: as above; type: in vivo, human; conditions: 20 DMD patients, Electrophoresis, p-value 0.0007, FDR 0.24

[H]/N=C(\N)NC(=O)c1cc(S(C)(=O)=O)c(S(C)(=O)=O)cc1C [Rimeporide]
TAT (time above 500 ng/ml over 24 h) ([1]; Cohort 1, 150 to 225 mg daily oral, Day 1, mean, N 5): 6.6 h | TAT (time above 500 ng/ml over 24 h) ([1]; Cohort 1, 150 to 225 mg daily oral, Day 28, mean, N 4): 8.4 h | TAT (time above 500 ng/ml over 24 h) ([1]; Cohort 2, 300 to 450 mg daily oral, Day 1, mean, N 5): 17 h | TAT (time above 500 ng/ml over 24 h) ([1]; Cohort 2, 300 to 450 mg daily oral, Day 28, mean, N 5): 15 h | TAT (time above 500 ng/ml over 24 h) ([1]; Cohort 3, 450 to 600 mg daily oral, Day 1, mean, N 5): 18 h | TAT (time above 500 ng/ml over 24 h) ([1]; Cohort 3, 450 to 600 mg daily oral, Day 28, mean, N 5): 16 h | TAT (time above 500 ng/ml over 24 h) ([1]; Cohort 4, 600 to 900 mg daily oral, Day 1, mean, N 5): 19.0 h | TAT (time above 500 ng/ml over 24 h) ([1]; Cohort 4, 600 to 900 mg daily oral, Day 28, mean, N 5): 18 h | dose linearity of PK ([1]; DMD patients): dose linear | accumulation with time ([1]; DMD patients, repeated dosing 4 weeks): no sign of any accumulation | effect of fed condition on AUC24 ([1]; fed condition): no impact | effect of fed condition on Cmax ([1]; fed condition): decrease | exposure in children compared to healthy adults ([1]; in vivo): slightly higher exposure than in adults | half-life ([1]; T1/2, Cohort 3, 450 to 600 mg daily oral, Day 1, mean, N 5): 3.9 h | half-life ([1]; T1/2, Cohort 3, 450 to 600 mg daily oral, Day 28, mean, N 5): 3.76 h | half-life ([1]; T1/2, Cohort 4, 600 to 900 mg daily oral, Day 1, mean, N 5): 3.9 h | half-life ([1]; T1/2, Cohort 4, 600 to 900 mg daily oral, Day 28, mean, N 5): 3.75 h | time post dose at which Cmax occurred ([1]; oral immediate release capsules, Days 1 and 28): 1 to 2 h | exposure/concentration range with an efficacious response (animal models): 500 to 2500 ng/mL | FAS: Term (TRT, linear mixed effect model, Day 28 vs Day 0) (FAS): −0.2823 | NMRI indices in skeletal muscle (skeletal muscle): No notable change | NHE-1 inhibition [2]: potent and selective inhibitor | TR: Term (TRT, linear mixed effect model, Day 28 vs Day 0) [3]: 0.5252 | KLK6: Term (TRT, linear mixed effect model, Day 28 vs Day 0) (KLK6): −0.2612 | cardioprotection [4]: confirmed the cardioprotective role | effects in skeletal and cardiac muscles (mdx mice): potent anti-inflammatory and anti-fibrotic effects | SCGB3A2: Term (TRT, linear mixed effect model, Day 28 vs Day 0) (SCGB3A2): −0.5466 | CCL15: Term (TRT, linear mixed effect model, Day 28 vs Day 0) (CCL15): −0.4489 | MB: Term (TRT, linear mixed effect model, Day 28 vs Day 0) (MB (Myoglobin)): −0.6763 | TNFα: Term (TRT, linear mixed effect model, Day 28 vs Day 0) (TNFα): −0.1726 | CK T: Term (TRT, linear mixed effect model, Day 28 vs Day 0) [5]: −0.3851
